Measured values reported in ChEMBL document CHEMBL1212872, “Dual inhibitors of inosine monophosphate dehydrogenase and histone deacetylase based on a cinnamic hydroxamic acid core structure” (Bioorg Med Chem, 2010).

Columns and labels:
[1] = Inhibition of nuclear extract HDAC
Summary of the method: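 HDAC nuclear extract tested with a commercial HDAC activity/inhibitor screening kit per its protocol. Inhibitors were dissolved in DMSO or methanol. IC50 from a variable-slope sigmoidal fit of end-point fractional fluorescence. Autofluorescence corrected using a compound concentration curve run under background-well conditions.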

[2] = target: Inosine-5'-monophosphate dehydrogenase 1 (Homo sapiens, UniProt P20839); test: Inhibition of human IMPDH1; conditions: read-out: Ki(app)
Inosine-5'-monophosphate dehydrogenase 1, sequence (P20839 whole entry): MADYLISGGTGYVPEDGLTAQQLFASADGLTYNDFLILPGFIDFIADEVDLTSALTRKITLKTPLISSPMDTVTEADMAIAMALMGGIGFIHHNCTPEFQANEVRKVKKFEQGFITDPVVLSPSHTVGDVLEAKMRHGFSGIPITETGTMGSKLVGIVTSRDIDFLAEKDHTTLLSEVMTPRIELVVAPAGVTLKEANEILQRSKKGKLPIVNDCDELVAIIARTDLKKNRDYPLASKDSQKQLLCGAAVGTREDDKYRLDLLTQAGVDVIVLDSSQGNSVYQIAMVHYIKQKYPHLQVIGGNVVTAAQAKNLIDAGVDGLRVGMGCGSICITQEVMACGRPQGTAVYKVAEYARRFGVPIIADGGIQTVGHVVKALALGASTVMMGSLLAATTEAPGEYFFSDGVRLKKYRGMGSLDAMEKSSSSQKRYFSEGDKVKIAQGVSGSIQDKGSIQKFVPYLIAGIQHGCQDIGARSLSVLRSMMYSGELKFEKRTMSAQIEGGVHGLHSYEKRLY
Summary of the method: (§1)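 Run in duplicate with IMPDH1 at 150 nM or IMPDH2 at 50 nM, across a range of inhibitor concentrations. Buffer: 50 mM Tris pH 8.0, 100 mM KCl, 1 mM DTT, with 100 µM IMP and 100 µM NAD, at 25 °C. NADH formation followed at 340 nm. IC50 from a variable-slope sigmoidal fit of steady-state velocities; apparent Ki from the Morrison equation.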

[3] = target: Inosine-5'-monophosphate dehydrogenase 2 (Homo sapiens, UniProt P12268); test: Inhibition of human IMPDH2; conditions: read-out: Ki(app); summary of the method: as §1
[4] = system: K562; test: Antiproliferative activity against human K562 cells after 72 hrs by MTS assay; assay type: functional, cell-based; conditions: K562, 72 h

SMILES	IC50 [1]	Ki [2]	Ki [3]	IC50 [4]
COc1cc(NC(=O)NCc2cccc(/C=C/C(=O)NO)c2)ccc1-c1cnco1	830 nM	2300 nM	340 nM	18000 nM
COc1cc(NC(=O)NCc2cccc(/C=C/C(=O)NO)c2)ccc1C#N	640 nM	44000 nM	2600 nM	28000 nM
COc1cc(NC(=O)C(=O)NCc2cccc(/C=C/C(=O)NO)c2)ccc1-c1cnco1	890 nM	4400 nM	1500 nM	> 100000 nM
COc1cc(NC(=O)Nc2cccc(/C=C/C(=O)NO)c2)ccc1-c1cnco1	3000 nM	580 nM	120 nM	> 100000 nM
COc1cc(NC(=O)Nc2cccc(/C=C/C(=O)NO)c2)ccc1C#N	3400 nM	8200 nM	1200 nM	38000 nM
COc1cc(NC(=O)C(=O)Nc2ccc(/C=C/C(=O)NO)cc2)ccc1-c1cnco1	17000 nM	7100 nM	1800 nM	72000 nM
COc1cc(NC(=O)C(=O)Nc2cccc(/C=C/C(=O)NO)c2)ccc1-c1cnco1	1800 nM	460 nM	200 nM	28000 nM

Continued by falling IC50 [1], values first:

IC50 [1]	Ki [2]	Ki [3]	IC50 [4]	SMILES
630 nM	1200 nM	230 nM	4000 nM	COc1cc(NC(=O)Nc2ccc(/C=C/C(=O)NO)cc2)ccc1C#N
550 nM	300 nM	250 nM	4900 nM	COc1cc(NC(=O)Nc2ccc(/C=C/C(=O)NO)cc2)ccc1-c1cnco1
230 nM	17000 nM	1400 nM	5300 nM	COc1cc(NC(=O)C(=O)NCc2ccc(/C=C/C(=O)NO)cc2)ccc1-c1cnco1
36 nM	> 100000 nM	11000 nM		COc1cc(NC(=O)NCc2ccc(/C=C/C(=O)NO)cc2)ccc1C#N
26 nM	7800 nM	1200 nM	3500 nM	COc1cc(NC(=O)NCc2ccc(/C=C/C(=O)NO)cc2)ccc1-c1cnco1
